# From ChEMBL document CHEMBL1147092, “Pharmacokinetic/pharmacodynamic factors influencing emergence of resistance to linezolid in an in vitro model” (Antimicrob Agents Chemother, 2007)
# Assays:
# Staphylococcus aureus [1] = assay: Bactericidal activity against vancomycin-intermediate Staphylococcus aureus Mu50 assessed as reduction of CFU using in vitro PK/PD model with human dosage regimen 120 mg every 12 hrs after 24 hrs; assay type: functional
# How it was run: (§1)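 Flow-through central chamber of BHI broth at 37°C, with pumped clearance set for a 5-h half-life (volume of distribution 290 ml). Exponential-phase inoculum was 10^6 CFU/ml, in duplicate, with growth controls. Samples taken 0–72 h were diluted in saline, plated on nutrient agar and incubated 37°C for 24 h; quantification limit 50 CFU/ml. Drug levels were checked by HPLC. Reduction is the log10 CFU/ml fall.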
# [2] = Half life for simulated intermittent-dosage regimen at 120 mg every 12 hrs using in vitro PK/PD model
# Staphylococcus aureus [3] = assay: Bactericidal activity against vancomycin-intermediate Staphylococcus aureus Mu50 assessed as reduction of CFU using in vitro PK/PD model with human dosage regimen 600 mg every 12 hrs after 24 hrs; assay type: functional
# How it was run: (§2)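 Flow-through in vitro PK/PD model in BHI broth at 37°C, 5-h half-life (Vd 290 ml); exponential-phase inoculum 10^6 CFU/ml, duplicates with growth controls. […] Viable counts by saline dilution, plating on nutrient agar, 37°C 24 h; bactericidal = >3-log10 CFU/ml drop.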
# Enterococcus faecium [4] = assay: Bactericidal activity against vancomycin-resistant Enterococcus faecium ATCC 700221 assessed as reduction of CFU using in vitro PK/PD model with 120 mg/24 hr continuous infusion simulated regimen after 48 hrs; assay type: functional; how it was run: as §1
# Staphylococcus aureus [5] = assay: Bactericidal activity against vancomycin-intermediate Staphylococcus aureus Mu50 assessed as reduction of CFU using in vitro PK/PD model with 120 mg/24 hr continuous infusion simulated regimen after 48 hrs; assay type: functional; how it was run: as §2
# Staphylococcus aureus [6] = assay: Bactericidal activity against methicillin-resistant Staphylococcus aureus ATCC 43300 assessed as reduction of CFU using in vitro PK/PD model with human dosage regimen 600 mg every 12 hrs after 24 hrs; assay type: functional; how it was run: as §1
# Staphylococcus aureus [7] = assay: Area under population analysis profile for methicillin-resistant Staphylococcus aureus using in vitro PK/PD model relative to growth control with 120 mg/24 hrs continuous infusion regimen after 72 hrs; assay type: functional
# How it was run: (§3)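 Bacteria recovered after 72 h of a 2.0-μg/ml continuous infusion in a flow-through BHI model (duplicates). 50 μl of a 0.5 McFarland suspension or dilutions were spiral-plated on BHI agar with linezolid 0–5 μg/ml and incubated 35°C for 48 h; counting limit 20 CFU/ml. Area under the log10 CFU/ml vs concentration curve (trapezoidal) is compared with the 72-h growth control.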
# Staphylococcus aureus [8] = assay: Area under population analysis profile for vancomycin-intermediate Staphylococcus aureus Mu50 using in vitro PK/PD model relative to growth control with 120 mg/24 hrs continuous infusion regimen after 72 hrs; assay type: functional
# Staphylococcus aureus [9] = assay: Area under population analysis profile for heteroresistant vancomycin-intermediate Staphylococcus aureus Mu3 using in vitro PK/PD model relative to growth control with 120 mg/24 hrs continuous infusion regimen after 72 hrs; assay type: functional; how it was run: as §3
# Staphylococcus aureus [10] = assay: Antibacterial activity against heteroresistant vancomycin-intermediate Staphylococcus aureus Mu3 using in vitro PK/PD model with 120 mg/24 hr continuous infusion simulated regimen after 72 hrs; assay type: functional; conditions: Mu3, 72 h
# [11] = Half life for simulated intermittent-dosage regimen at 600 mg every 12 hrs using in vitro PK/PD model
# Enterococcus faecium [12] = assay: Antibacterial activity against vancomycin-resistant Enterococcus faecium ATCC 700221 by microdilution method; assay type: functional
# How it was run: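 Standard broth microdilution in cation-adjusted Mueller-Hinton broth, run in four replicates at baseline. Before testing, the strain was held at −80°C in tryptone soy broth with 20% glycerol and subcultured on horse blood agar for 24 h at 35°C.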
# Enterococcus faecium [13] = assay: Area under population analysis profile for vancomycin-resistant Enterococcus faecium ATCC 700221 using in vitro PK/PD model relative to growth control with 120 mg/24 hrs continuous infusion regimen after 72 hrs; assay type: functional; how it was run: as §3
# Enterococcus faecium [14] = assay: Bactericidal activity against vancomycin-resistant Enterococcus faecium ATCC 700221 assessed as reduction of CFU using in vitro PK/PD model with human dosage regimen 600 mg every 12 hrs at 24 hrs; assay type: functional; how it was run: as §1
# Staphylococcus aureus [15] = assay: Antibacterial activity against methicillin-resistant Staphylococcus aureus ATCC 43300 using in vitro PK/PD model with 120 mg/24 hr continuous infusion simulated regimen after 72 hrs; assay type: functional; conditions: ATCC 43300, 72 h
# Staphylococcus aureus [16] = assay: Bactericidal activity against heteroresistant vancomycin-intermediate Staphylococcus aureus Mu3 assessed as reduction of CFU using in vitro PK/PD model with human dosage regimen 600 mg every 12 hrs after 24 hrs; assay type: functional; how it was run: as §1
smiles,measurement,setting,value
CC(=O)NC[C@H]1CN(c2ccc(N3CCOCC3)c(F)c2)C(=O)O1 [LINEZOLID],log10CFU/ml,Staphylococcus aureus [1],>3
same,half-life at 12 h,[2],5.32 h
same,log10CFU/ml,Staphylococcus aureus [3],3.3
same,log10CFU/ml,Enterococcus faecium [4],>3
same,log10CFU/ml,Staphylococcus aureus [5],>3
same,log10CFU/ml,Staphylococcus aureus [6],3.9
same,AUPAP,Staphylococcus aureus [7],178%
same,AUPAP,Staphylococcus aureus [8],90.2%
same,AUPAP,Staphylococcus aureus [9],70.2%
same,MIC,Staphylococcus aureus [10],≥ 8 µg/mL
same,half-life at 12 h,[11],5.32 h
same,MIC,Enterococcus faecium [12],2 µg/mL
same,AUPAP,Enterococcus faecium [13],40%
same,log10CFU/ml,Enterococcus faecium [14],3.8
same,MIC,Staphylococcus aureus [15],≥ 8 µg/mL
same,log10CFU/ml,Staphylococcus aureus [16],3.1
